Reference: ChEMBL document CHEMBL4052823, “Extra Sugar on Vancomycin: New Analogues for Combating Multidrug-Resistant Staphylococcus aureus and Vancomycin-Resistant Enterococci” (J Med Chem, 2018)
Converted amounts (≈) assume the structure as drawn.

How the values were obtained:
Type in all cases: functional
Staphylococcus aureus [1] = assay: Antibacterial activity against vancomycin/methicillin-susceptible Staphylococcus aureus Newman […] after 24 hrs by broth microdilution method
Outline: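 Broth microdilution in cation-adjusted Mueller-Hinton II broth. […] Each well received ~10^5 CFU of exponential-phase bacteria and was incubated at 37 °C for 24 h. MIC was taken as the lowest concentration giving complete growth inhibition, interpreted per CLSI.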

Enterococcus faecium [2] = assay: Antibacterial activity against glycopeptide-resistant Enterococcus faecium Efm-HS-0649 vanA after 24 hrs by broth microdilution method; conditions: Efm-HS-0649, 24 h
Outline: (§1)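 Broth microdilution in cation-adjusted Mueller-Hinton II broth. DMSO stocks were diluted in broth and twofold serially from 128 to 0.0625 μg/mL or lower. Each well was inoculated with ~10^5 CFU of exponential-phase bacteria and incubated at 37 °C for 24 h. MIC was the lowest concentration giving complete growth inhibition, read per CLSI. Growth controls contained broth plus DMSO.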

Staphylococcus aureus [3] = assay: Antibacterial activity against healthcare-associated methicillin-resistant/vancomycin-intermediate Staphylococcus aureus Mu50 after 24 hrs by broth microdilution method; conditions: Mu50, 24 h; outline: as §1
Enterococcus faecium [4] = assay: Antibacterial activity against glycopeptide-resistant Enterococcus faecium Efm-HS-0847 vanM after 24 hrs by broth microdilution method; conditions: Efm-HS-0847, 24 h; outline: as §1
Enterococcus faecium [5] = assay: Antibacterial activity against glycopeptide-resistant Enterococcus faecium Efm-HS-vb01 vanB after 24 hrs by broth microdilution method; conditions: Efm-HS-vb01, 24 h; outline: as §1
Enterococcus faecium [6] = assay: Antibacterial activity against glycopeptide-resistant Enterococcus faecium Efm-HS-08257 vanM after 24 hrs by broth microdilution method; conditions: Efm-HS-08257, 24 h; outline: as §1
Enterococcus faecium [7] = assay: Antibacterial activity against glycopeptide-resistant Enterococcus faecium Efm-HS-06188 vanA after 24 hrs by broth microdilution method; conditions: Efm-HS-06188, 24 h; outline: as §1

SMILES	MIC90 (Staphylococcus aureus [1])	MIC (Enterococcus faecium [2])	MIC90 (Staphylococcus aureus [3])	MIC (Enterococcus faecium [4])	MIC (Enterococcus faecium [5])	MIC (Enterococcus faecium [6])	MIC (Enterococcus faecium [7])
CN[C@H](CC(C)C)C(=O)N[C@H]1C(=O)N[C@@H](CC(N)=O)C(=O)N[C@H]2C(=O)N[C@H]3C(=O)N[C@H](C(=O)N[C@H](C(=O)O)c4cc(O)c(CNCCO)c(O)c4-c4cc3ccc4O)[C@H](O)c3ccc(c(Cl)c3)Oc3cc2cc(c3O[C@@H]2O[C@H](CO)[C@@H](O)[C@H](O)[C@H]2O[C@H]2C[C@](C)(NCc3ccc(-c4ccc(Cl)cc4)cc3)[C@H](O)[C@H](C)O2)Oc2ccc(cc2Cl)[C@H]1O	0.03 µg/mL (≈ 0.0174 µM)	2 µg/mL (≈ 1.16 µM)	0.12 µg/mL (≈ 0.0696 µM)	4 µg/mL (≈ 2.32 µM)	≤ 0.06 µg/mL	2 µg/mL (≈ 1.16 µM)	1 µg/mL (≈ 0.58 µM)
CCCCCCCCCCNCCN[C@@]1(C)C[C@H](O[C@H]2[C@H](Oc3c4cc5cc3Oc3ccc(cc3Cl)[C@@H](O)[C@@H](NC(=O)[C@@H](CC(C)C)NC)C(=O)N[C@@H](CC(N)=O)C(=O)N[C@H]5C(=O)N[C@H]3C(=O)N[C@H](C(=O)N[C@H](C(=O)O)c5cc(O)c(CNCCCNC(=O)[C@H](O)[C@@H](O)[C@H](O)[C@H](O)CO)c(O)c5-c5cc3ccc5O)[C@H](O)c3ccc(c(Cl)c3)O4)O[C@H](CO)[C@@H](O)[C@@H]2O)O[C@@H](C)[C@H]1O	0.5 µg/mL (≈ 0.264 µM)	2 µg/mL (≈ 1.05 µM)	1 µg/mL (≈ 0.527 µM)	2 µg/mL (≈ 1.05 µM)	2 µg/mL (≈ 1.05 µM)	0.12 µg/mL (≈ 0.0633 µM)	4 µg/mL (≈ 2.11 µM)
CN[C@H](CC(C)C)C(=O)N[C@H]1C(=O)N[C@@H](CC(N)=O)C(=O)N[C@H]2C(=O)N[C@H]3C(=O)N[C@H](C(=O)N[C@H](C(=O)O)c4cc(O)c(CNCP(=O)(O)O)c(O)c4-c4cc3ccc4O)[C@H](O)c3ccc(c(Cl)c3)Oc3cc2cc(c3O[C@@H]2O[C@H](CO)[C@@H](O)[C@H](O)[C@H]2O[C@H]2C[C@](C)(NCc3ccc(-c4ccc(Cl)cc4)cc3)[C@H](O)[C@H](C)O2)Oc2ccc(cc2Cl)[C@H]1O	0.5 µg/mL (≈ 0.282 µM)	2 µg/mL (≈ 1.13 µM)	0.5 µg/mL (≈ 0.282 µM)	2 µg/mL (≈ 1.13 µM)	0.25 µg/mL (≈ 0.141 µM)	0.12 µg/mL (≈ 0.0677 µM)	4 µg/mL (≈ 2.26 µM)
CCCCCCCCCCNCCN[C@@]1(C)C[C@H](O[C@H]2[C@H](Oc3c4cc5cc3Oc3ccc(cc3Cl)[C@@H](O)[C@@H](NC(=O)[C@@H](CC(C)C)NC)C(=O)N[C@@H](CC(N)=O)C(=O)N[C@H]5C(=O)N[C@H]3C(=O)N[C@H](C(=O)N[C@H](C(=O)O)c5cc(O)c(CN[C@@H]6C(O)O[C@H](CO)[C@@H](O)[C@@H]6O)c(O)c5-c5cc3ccc5O)[C@H](O)c3ccc(c(Cl)c3)O4)O[C@H](CO)[C@@H](O)[C@@H]2O)O[C@@H](C)[C@H]1O (some centres undefined)	8 µg/mL (≈ 4.39 µM)	64 µg/mL (≈ 35.1 µM)	32 µg/mL (≈ 17.5 µM)	32 µg/mL (≈ 17.5 µM)	16 µg/mL (≈ 8.77 µM)	8 µg/mL (≈ 4.39 µM)	64 µg/mL (≈ 35.1 µM)
CCCCCCCCCCNCCN[C@@]1(C)C[C@H](O[C@H]2[C@H](Oc3c4cc5cc3Oc3ccc(cc3Cl)[C@@H](O)[C@@H](NC(=O)[C@@H](CC(C)C)NC)C(=O)N[C@@H](CC(N)=O)C(=O)N[C@H]5C(=O)N[C@H]3C(=O)N[C@H](C(=O)N[C@H](C(=O)O)c5cc(O)c(CN[C@H]6C(O)O[C@H](CO)[C@@H](O)[C@@H]6O)c(O)c5-c5cc3ccc5O)[C@H](O)c3ccc(c(Cl)c3)O4)O[C@H](CO)[C@@H](O)[C@@H]2O)O[C@@H](C)[C@H]1O (some centres undefined)	4 µg/mL (≈ 2.19 µM)	64 µg/mL (≈ 35.1 µM)	8 µg/mL (≈ 4.39 µM)	32 µg/mL (≈ 17.5 µM)	16 µg/mL (≈ 8.77 µM)	8 µg/mL (≈ 4.39 µM)	64 µg/mL (≈ 35.1 µM)
CN[C@H](CC(C)C)C(=O)N[C@H]1C(=O)N[C@@H](CC(N)=O)C(=O)N[C@H]2C(=O)N[C@H]3C(=O)N[C@H](C(=O)N[C@H](C(=O)NCCCN(C)C)c4cc(O)c(CNCCCNC(=O)[C@H](O)[C@@H](O)[C@H](O)[C@H](O)CO)c(O)c4-c4cc3ccc4O)[C@H](O)c3ccc(c(Cl)c3)Oc3cc2cc(c3O[C@@H]2O[C@H](CO)[C@@H](O)[C@H](O)[C@H]2O[C@H]2C[C@](C)(NCc3ccc(-c4ccc(Cl)cc4)cc3)[C@H](O)[C@H](C)O2)Oc2ccc(cc2Cl)[C@H]1O	1 µg/mL (≈ 0.5 µM)	1 µg/mL (≈ 0.5 µM)	2 µg/mL (≈ 1 µM)	2 µg/mL (≈ 1 µM)	8 µg/mL (≈ 4 µM)	1 µg/mL (≈ 0.5 µM)	2 µg/mL (≈ 1 µM)
CN[C@H](CC(C)C)C(=O)N[C@H]1C(=O)N[C@@H](CC(N)=O)C(=O)N[C@H]2C(=O)N[C@H]3C(=O)N[C@H](C(=O)N[C@H](C(=O)NCCCN(C)C)c4cc(O)c(C)c(O)c4-c4cc3ccc4O)[C@H](O)c3ccc(c(Cl)c3)Oc3cc2cc(c3O[C@@H]2O[C@H](CO)[C@@H](O)[C@H](O)[C@H]2O[C@H]2C[C@](C)(NCc3ccc(-c4ccc(Cl)cc4)cc3)[C@H](O)[C@H](C)O2)Oc2ccc(cc2Cl)[C@H]1O	1 µg/mL (≈ 0.572 µM)	0.5 µg/mL (≈ 0.286 µM)	1 µg/mL (≈ 0.572 µM)	1 µg/mL (≈ 0.572 µM)	2 µg/mL (≈ 1.14 µM)	0.12 µg/mL (≈ 0.0686 µM)	1 µg/mL (≈ 0.572 µM)
